Reference: ChEMBL document CHEMBL1221342, “Synthesis and in vitro antitumor activity of new 4,5-dihydropyrazole derivatives” (Bioorg Med Chem, 2010)

How the values were obtained:
HCT-15 = assay: Growth inhibition of human HCT15 cells after 48 hrs by SRB assay; assay type: functional; conditions: HCT-15, 48 h
Outline: (§1)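 NCI 60-cell-line screen. Cells grown in RPMI1640 with 5% fetal calf serum and 2 mM L-glutamine, with inoculum density set by cell line. Preincubated 24 h, then given compound in DMSO at 10^-4 to 10^-8 M (five 10-fold steps) for 48 h continuous exposure. Growth measured by SRB protein assay. GI50, TGI and LC50 reported as –log molar.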

A498 = assay: Growth inhibition of human A498 cells after 48 hrs by SRB assay; assay type: functional; conditions: A498, 48 h; outline: as §1
IGROV-1 = assay: Growth inhibition of human IGROV1 cells after 48 hrs by SRB assay; assay type: functional; conditions: IGROV-1, 48 h; outline: as §1
MCF7 = assay: Growth inhibition of human MCF7 cells after 48 hrs by SRB assay; assay type: functional; conditions: MCF7, 48 h; outline: as §1
NCI-H460 [1] = assay: Growth inhibition of human NCI-H460 cells after 48 hrs by SRB assay; assay type: functional; conditions: NCI-H460, 48 h; outline: as §1
TK-10 = assay: Growth inhibition of human TK10 cells after 48 hrs by SRB assay; assay type: functional; conditions: TK-10, 48 h; outline: as §1
Malme-3M = assay: Growth inhibition of human MALME-3M cells after 48 hrs by SRB assay; assay type: functional; conditions: read-out: pTGI (converted); outline: as §1
NCI-H460 [2] = assay: Cytotoxicity against human NCI-H460 cells after 72 hrs by SRB assay; assay type: functional, cell-based; conditions: NCI-H460, 72 h
Outline: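 NCI-H460 (ATCC) cells seeded in 96-well plates in growth medium. Scalar drug concentrations added 24 h after plating, then 72 h exposure. Surviving cells stained with sulforhodamine B, OD read at 570 nm. IC50 (50% growth inhibition) fitted from dose–response curves. Mean ± SE of at least three independent experiments.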

SNB-75 = assay: Growth inhibition of human SNB75 cells after 48 hrs by SRB assay; assay type: functional; conditions: SNB-75, 48 h; outline: as §1
KM12 = assay: Growth inhibition of human KM12 cells after 48 hrs by SRB assay; assay type: functional; conditions: KM12, 48 h; outline: as §1
MDA-MB-468 = assay: Growth inhibition of human MDA-MB-468 cells after 48 hrs by SRB assay; assay type: functional; conditions: MDA-MB-468, 48 h; outline: as §1
SF-295 = assay: Growth inhibition of human SF295 cells after 48 hrs by SRB assay; assay type: functional; conditions: SF-295, 48 h; outline: as §1
UO-31 = assay: Growth inhibition of human UO31 cells after 48 hrs by SRB assay; assay type: functional; conditions: UO-31, 48 h; outline: as §1
DU-145 = assay: Growth inhibition of human DU145 cells after 48 hrs by SRB assay; assay type: functional; conditions: DU-145, 48 h; outline: as §1
SW-620 = assay: Growth inhibition of human SW620 cells after 48 hrs by SRB assay; assay type: functional; conditions: SW-620, 48 h; outline: as §1
NCI-H522 = assay: Growth inhibition of human NCI-H522 cells after 48 hrs by SRB assay; assay type: functional; conditions: NCI-H522, 48 h; outline: as §1
K562 = assay: Growth inhibition of human K562 cells after 48 hrs by SRB assay; assay type: functional; conditions: K562, 48 h; outline: as §1
NCI-H322M = assay: Growth inhibition of human NCI-H322M cells after 48 hrs by SRB assay; assay type: functional; outline: as §1
HCT-116 = assay: Growth inhibition of human HCT116 cells after 48 hrs by SRB assay; assay type: functional; conditions: HCT-116, 48 h; outline: as §1
M14 = assay: Growth inhibition of human M14 cells after 48 hrs by SRB assay; assay type: functional; conditions: M14, 48 h; outline: as §1
[3] = Growth inhibition of human […] cells after 48 hrs by SRB assay; assay type: functional; outline: as §1
OVCAR-4 = assay: Growth inhibition of human OVCAR4 cells after 48 hrs by SRB assay; assay type: functional; conditions: OVCAR-4, 48 h; outline: as §1
HOP-62 = assay: Growth inhibition of human HOP62 cells after 48 hrs by SRB assay; assay type: functional; conditions: HOP-62, 48 h; outline: as §1
OVCAR-3 = assay: Growth inhibition of human OVCAR-3 cells after 48 hrs by SRB assay; assay type: functional; conditions: OVCAR-3, 48 h; outline: as §1
SF-268 = assay: Growth inhibition of human SF268 cells after 48 hrs by SRB assay; assay type: functional; conditions: SF-268, 48 h; outline: as §1
PC-3 = assay: Growth inhibition of human PC3 cells after 48 hrs by SRB assay; assay type: functional; conditions: PC-3, 48 h; outline: as §1
RXF 393 = assay: Growth inhibition of human RXF393 cells after 48 hrs by SRB assay; assay type: functional; conditions: RXF 393, 48 h; outline: as §1
HL-60(TB) = assay: Growth inhibition of human HL-60(TB) cells after 48 hrs by SRB assay; assay type: functional; conditions: HL-60, 48 h
Outline: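 NCI 60-cell-line screen: cells grown in RPMI1640 with 5% fetal calf serum and 2 mM L-glutamine, preincubated 24 h, then exposed to compound in DMSO at five concentrations (10^-4 to 10^-8 M) for 48 h continuous exposure. Growth estimated by sulforhodamine B protein assay; reported as pGI50 (-log molar concentration inhibiting net cell growth by 50%).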

U-251 = assay: Growth inhibition of human U251 cells after 48 hrs by SRB assay; assay type: functional; conditions: U-251, 48 h; outline: as §1
SK-MEL-5 = assay: Growth inhibition of human SK-MEL-5 cells after 48 hrs by SRB assay; assay type: functional; conditions: SK-MEL-5, 48 h; outline: as §1
CCRF-CEM = assay: Growth inhibition of human CCRF-CEM cells after 48 hrs by SRB assay; assay type: functional; outline: as §1
BT-549 = assay: Growth inhibition of human BT549 cells after 48 hrs by SRB assay; assay type: functional; conditions: BT-549, 48 h; outline: as §1
HT-29 = assay: Growth inhibition of human HT-29 cells after 48 hrs by SRB assay; assay type: functional; conditions: HT-29, 48 h; outline: as §1
SR = assay: Growth inhibition of human SR cells after 48 hrs by SRB assay; assay type: functional; outline: as §1

COc1cc(C2=NN(C(C)=O)C(c3cc(OC)c(OC)c(OC)c3)C2)ccc1O (centres undefined)
501 nM: GI50 (IGROV-1) | GI50 (NCI-H322M) | GI50 (HOP-62) | TGI (HL-60(TB); read-out: pTGI (converted)) | TGI (SK-MEL-5; read-out: pTGI (converted)) | TGI (SR; read-out: pTGI (converted))
398 nM: GI50 (HCT-15) | GI50 (NCI-H460 [1]) | GI50 (UO-31) | GI50 (K562) | GI50 (HCT-116) | GI50 (M14) | GI50 (OVCAR-4) | GI50 (U-251)
210 nM: IC50 (NCI-H460 [2])
12600 nM: TGI (DU-145; read-out: pTGI (converted))
50.1 nM: GI50 (SR)
> 100000 nM: TGI (HCT-15; read-out: pTGI (converted)) | TGI (IGROV-1; read-out: pTGI (converted)) | TGI (MCF7; read-out: pTGI (converted)) | TGI (TK-10; read-out: pTGI (converted)) | TGI (Malme-3M) | TGI (SNB-75; read-out: pTGI (converted)) | TGI (KM12; read-out: pTGI (converted)) | TGI (UO-31; read-out: pTGI (converted)) | TGI (SW-620; read-out: pTGI (converted)) | TGI (NCI-H522; read-out: pTGI (converted)) | TGI (K562; read-out: pTGI (converted)) | TGI (NCI-H322M; read-out: pTGI (converted)) | TGI (M14; read-out: pTGI (converted)) | TGI (OVCAR-4; read-out: pTGI (converted)) | TGI (HOP-62; read-out: pTGI (converted)) | TGI (SF-268; read-out: pTGI (converted)) | TGI (PC-3; read-out: pTGI (converted)) | TGI (U-251; read-out: pTGI (converted)) | TGI (BT-549; read-out: pTGI (converted)) | TGI (HT-29; read-out: pTGI (converted))
200 nM: GI50 (SF-295) | GI50 [3]
63.1 nM: GI50 (SK-MEL-5)
631 nM: GI50 (TK-10) | TGI (OVCAR-3; read-out: pTGI (converted)) | GI50 (SF-268) | GI50 (BT-549)
1000 nM: TGI (CCRF-CEM; read-out: pTGI (converted))
794 nM: TGI (MDA-MB-468; read-out: pTGI (converted)) | TGI ([3]; read-out: pTGI (converted))
251 nM: GI50 (A498) | GI50 (MCF7) | GI50 (SNB-75) | GI50 (KM12) | GI50 (MDA-MB-468) | GI50 (OVCAR-3) | GI50 (PC-3)
158 nM: GI50 (HL-60(TB))
126 nM: GI50 (RXF 393)
15800 nM: TGI (NCI-H460 [1]; read-out: pTGI (converted))
316 nM: GI50 (DU-145) | GI50 (SW-620) | GI50 (NCI-H522) | GI50 (CCRF-CEM) | GI50 (HT-29)
3980 nM: TGI (A498; read-out: pTGI (converted))
50100 nM: TGI (HCT-116; read-out: pTGI (converted))
